Reference: PubChem BioAssay AID1899 (The Scripps Research Institute Molecular Screening Center, 2009)
About 1,000 (0.33%) of roughly 300,000 compounds were called active. Shown is part of a subset that was picked to be rich in actives. Unmarked numbers belong to inactive results.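 How the source made its calls: active means inhibition above the mean of all tested compounds plus 3 SD, set per screening campaign (cut at about 45% in these data); inactive means the rest.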

tested on: HCV core protein (residues 1-106) dimerization; assay: inhibitors of HCV core protein dimerization, primary screen, biochemical, TR-FRET, high-throughput (AID 1899); conditions: TR-FRET GST/Flag-core106 dimerization, 1536-well; at 5 µM; active compounds read high
Procedure, shortened: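 assay system = GST-tagged and Flag-tagged HCV core protein residues 1-106 | controls = unlabelled core106 and no-GST-core106 wells | incubation = compound-protein-antibody incubation 4 h at 22.5 °C | probe or stimulus = Eu donor and XL665 acceptor anti-tag antibodies | read-out = % inhibition based on acceptor/donor emission ratio | signal = TR-FRET 671 and 617 nm emission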

First: O=C1NC(=O)N(c2ccccc2)C(=O)/C1=C/c1ccc([N+](=O)[O-])s1
Second: COc1cccc(N2C(=O)NC(=O)/C(=C\c3cn(C)c4ccccc34)C2=O)c1
The inhibition of the first is lower: -5.13% for the first, -2.56% for the second.

Compared with `CN1C2C=C(N(C(=O)c3ccc(Cl)cc3)c3ccccc3)CC1CC2` (stereo not given), `CSC1=NP(=S)(SC)N(C)c2nc3n(c21)CCC3` (stereo not given) is higher in inhibition: -2.38% for the first, 8.93% for the second.

With `Cc1cccc(N2C(=O)NC(=O)/C(=C\c3cnn(-c4ccccc4)c3)C2=O)c1` the inhibition was 46.9% (active).
